EBV gp42 block: Epstein-Barr virus gp42 inhibitors, primary screen, biochemical, uHTS, fluorescence polarization; Glycoprotein 42 (Epstein-Barr virus (strain AG876)), Q1HVG2; Fluorescence polarization binding assay, mP read-out; inhibition, % (tested at 21.74 µM); 220,000 compounds, 0.42% hits; AID 1085, 2008; in the data active means inhibition above about 50%
C-LANA FP: inhibitors of KSHV C-LANA binding to DNA, primary screen, biochemical, fluorescence polarization, FAM-LBS DNA, MBP-C-LANA, single point. Kaposi's sarcoma herpesvirus LANA C-terminal domain (residues 932-1162) DNA binding. 340,000 compounds, 0.078% hits. inhibition, % at 9 µM;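 active means highest replicate inhibition at or above 60% at 9 µM, even if other replicates fall short; inactive means all replicates below 60% inhibition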;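 further: 0% = neutral control wells and 100% = 4 µM acridine orange control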
T cell modulator: modulators of CD8 T cell-vesicle binding, primary screen, mouse 2C CD8+ T cells, flow cytometry; response (vesicle binding), % at 7 µM; AID 2052, 2009; 2C CD8+ T cell-vesicle binding; active compounds read low; 330,000 compounds, 0.068% hits;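 active means response, share of CD8 T cells binding vesicles, and their 90th percentile fluorescence all below set limits, cut at about 80% in these data, passing the limit was not always enough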;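 further: values below 100% mean blocked vesicle binding to the CD8+ T cells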
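Benchmarks: naked versus QL9-loaded vesicles / Assay system: purified 2C TCR transgenic mouse naive CD8+ T cells / Technique: high-throughput flow cytometry with anti-B7-1 and anti-CD8 staining / Timing: Cell–vesicle co-incubation 1.5 h at 37 °C, staining 20 min on ice / Read-out: percent CD8+ FL2 mean versus row control / Probe or stimulus: QL9-loaded Drosophila micro-vesicles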
MEX-5 binding: MEX-5 zinc finger RNA-binding disruptors – biochemical, C. elegans, fluorescence polarization, MLPCN library, primary screen; MEX-5/FITC-TCR2 RNA binding; active compounds read low; Zinc finger protein mex-5 (Caenorhabditis elegans), Q9XUB2; 300,000 compounds, 0.38% hits; activity score (negative = inhibition of binding), % at 10 µM;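 active means inhibition past about -25% in most replicates, and total fluorescence under double the plate's negative control median, limit read from the data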;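 further: 0% = DMSO and -100% = 5 µM competing unlabeled TCR2 RNA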
Keap1-Nrf2 PPI: Keap1-Nrf2 protein-protein interaction inhibitors, primary screen, biochemical, fluorescence polarization, single point; Kelch-like ECH-associated protein 1 (Homo sapiens), Q14145; Keap1 Kelch-Nrf2 peptide fluorescence polarization, 1536-well; inhibition, % at 9.4 µM; 340,000 compounds, 0.15% hits; in the data active means inhibition above about 12%;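 further: human Keap1 Kelch domain with fluorescein labeled Nrf2 9mer peptide probe; 0% = neutral control wells and 100% = peptide positive control; higher means more block of Keap1 binding to Nrf2 peptide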
GRK2 inh: compounds blocking aptamer binding on GRK2 – biochemical, human GRK2, bead flow cytometry, HTS, primary screen. FAM-aptamer displacement from GRK2. 330,000 compounds, 0.59% hits. inhibition of aptamer binding, % at 10 µM. AID 488847, 2010;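 active means inhibition of aptamer binding above 40%, roughly 3 SD of noise, on plates passing a quality check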;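 further: median bead fluorescence of bound FAM aptamer so fluorescent compounds give negative values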
Target sequence (P25098 whole entry, looked up): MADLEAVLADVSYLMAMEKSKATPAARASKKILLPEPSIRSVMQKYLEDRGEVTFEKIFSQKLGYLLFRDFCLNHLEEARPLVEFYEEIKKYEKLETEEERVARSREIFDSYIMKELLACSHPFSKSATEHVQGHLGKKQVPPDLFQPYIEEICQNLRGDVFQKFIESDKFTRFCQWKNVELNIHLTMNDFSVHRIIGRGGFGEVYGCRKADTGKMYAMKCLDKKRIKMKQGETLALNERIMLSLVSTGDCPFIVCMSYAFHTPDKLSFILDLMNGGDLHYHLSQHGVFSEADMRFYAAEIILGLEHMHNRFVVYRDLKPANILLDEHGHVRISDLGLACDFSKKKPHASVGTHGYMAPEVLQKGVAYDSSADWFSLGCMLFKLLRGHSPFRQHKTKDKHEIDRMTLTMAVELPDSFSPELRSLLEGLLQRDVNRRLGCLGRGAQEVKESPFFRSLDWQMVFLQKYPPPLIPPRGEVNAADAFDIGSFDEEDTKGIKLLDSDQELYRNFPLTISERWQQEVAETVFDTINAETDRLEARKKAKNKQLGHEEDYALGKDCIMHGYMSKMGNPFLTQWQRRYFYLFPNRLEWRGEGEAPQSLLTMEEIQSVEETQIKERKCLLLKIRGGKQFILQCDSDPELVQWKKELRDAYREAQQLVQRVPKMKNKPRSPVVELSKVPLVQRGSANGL
Numbers without * were called inactive; i = inactive; ? = inconclusive; · = not tested or not shown. Shown are actives, neighbours in structure and some others; about 1.3% of the full set was active somewhere.

SMILES | EBV gp42 block | C-LANA FP | T cell modulator | MEX-5 binding | Keap1-Nrf2 PPI | GRK2 inh
CCn1c(=O)c(C(=O)Nc2nc3ccccc3[nH]2)c(O)c2ccccc21 | -23 | 2 | 249 | -2 | -5 | 81*
COC(=O)c1ccc(Oc2ccc3nnc(C)n3n2)cc1 | -12 | -1 | 332 | 1 | -6 | 0
Cc1ccc(C(=O)N/C(=C\c2cccs2)C(=O)N2CCN(C)CC2)cc1C | · | -1 | 246 | 1 | 1 | 1
O=C(COC(=O)c1ccc(-n2cnnn2)cc1)Nc1cc(Cl)ccc1F | · | -1 | 414 | · | -4 | 0
CC[C@]12c3[nH]c4ccc(OC)cc4c3CCN1C(=O)C(CC(=O)NCCN1CCOCC1)C[C@@H]2C(=O)N1CCN(C(=O)c2ccco2)CC1 (stereo partly specified) | · | -1 | · | · | 2 | 3
COc1ccc(Nc2nc3ccccc3nc2NS(=O)(=O)c2cccs2)c(OC)c1 | 22 | 3 | 281 | -40* | -5 | 0
CCC(=O)Nc1ccc(C(=O)c2ccccc2)cc1 | 10 | 0 | 215 | -2 | -6 | 2
Cc1nn(-c2ccccc2)c(Cl)c1/C=N/Nc1ccc(S(=O)(=O)Nc2ccccc2C(=O)O)cc1[N+](=O)[O-] | 73* | 11 | 196 | 0 | 3 | 4
COc1ccc(C2=NO[C@@H]3C(=O)N(Cc4ccccc4)C(=O)[C@H]23)c(OC)c1 | -14 | · | 137 | 1 | · | 0
Cc1cccc(-c2n[nH]c(=S)n2/N=C/c2ccc(C)o2)c1 | -24 | -1 | 143 | -2 | -2 | 47*
N#C/C(=C\C1=C(N2CCOCC2)C(=C/c2cccc([N+](=O)[O-])c2)/CC1)C(=O)Nc1ccccc1F | 86* | 1 | 378 | · | -3 | 0
O=C(Nc1ccc2c(c1)OCO2)C1CCCCN1S(=O)(=O)c1ccc(F)cc1 (stereo unspecified) | 1 | 1 | 699 | -3 | 2 | 0
CN(c1ccccc1)c1nc(N)c([N+](=O)[O-])c(Nc2cccc(F)c2)n1 | · | 1 | 200 | 0 | 2 | 0
COc1ccc(OC)c(NC(=O)COC(=O)CN2C(=O)NC3(CCCC3)C2=O)c1 | · | 0 | 409 | · | 2 | 0
Cc1ccc(S(=O)(=O)N2CCN(C(=O)c3cccc(-n4cccc4)c3)CC2)cc1 | · | -6 | 704 | 3 | -8 | 2
COc1cccc(C2c3cc4c(cc3OC(NNC(N)=O)C2C)OCO4)c1O (stereo unspecified) | · | 1 | · | · | -3 | ·
CN1CCc2cccc3c2C1Cc1ccc(O)c(O)c1-3 (stereo unspecified) | · | 0 | 539 | -83* | -2 | 1
O=C(Nc1ccc(Cl)cc1)Nc1nnc(-c2ccncc2)s1 | 77* | 0 | 322 | -1 | 3 | 5
CCOC(=O)c1cc(-c2ccccc2)sc1NC(=O)C(C)OC(=O)c1ccncc1 (stereo unspecified) | -1 | 1 | 238 | -1 | -5 | 4
c1ccc(COc2ccc(OCCN3CCCCC3)cc2)cc1 | -12 | -1 | 81* | 1 | -5 | 0
COc1ccc(NC(=O)/C=C/c2cccc(Br)c2)cn1 | · | 23 | 382 | -33* | 11 | 2
Nc1ccc2nc3c(=O)n(CCc4ccccc4)c(=O)[nH]c3nc2c1 | 174* | · | 549 | -52* | · | 3
COc1ccc(-c2cn3nc4c(nc3n2)CCCC4)cc1 | 96* | 6 | · | · | -3 | ·
COC(=O)c1ccc2c(c1)N(Cc1nc(-c3cccc(C)c3)oc1C)C(=O)C1CCCN21 (stereo unspecified) | -36 | · | · | 7 | · | ·
Cc1c2ccccc2nc2c(F)c(NC(C)C)c(F)c(F)c12 | 168* | 8 | 400 | -33* | -1 | 2
SMILES | EBV gp42 block | C-LANA FP | T cell modulator | MEX-5 binding | Keap1-Nrf2 PPI | GRK2 inh
Cn1cc(Cl)c(C(=O)Nc2nc3ccc([N+](=O)[O-])cc3s2)n1 | 67* | 1 | 547 | 1 | 2 | 0
C=C1Cn2c(nnc2-c2ccc(Cl)cc2)S1 | -2 | -1 | 177 | -1 | 0 | 0
COc1cc(N2CCCC2)c(OC)cc1/C=C(/C#N)c1cccc(F)c1 | 108* | 0 | 274 | 2 | -11 | 0
C=CCC1(CC=C)CCCN1C(=O)C1CCC(=O)N(CCc2ccccc2)C1 (stereo unspecified) | · | 2 | 66* | -1 | -6 | 0
O=c1c2cccnc2[nH]c(=S)n1CCC1=CCCCC1 | -3 | 0 | 312 | 1 | -1 | 70*
Cc1cc(Cl)c(OCCCN2CCCCC2)c(Br)c1 | -11 | 0 | 72* | -2 | -3 | 0
Cc1noc(C)c1COC(=O)[C@@H](NC(=O)c1ccccc1Cl)C(C)C | -5 | -1 | 192 | 0 | -3 | 4
Clc1ccc(CNc2cnccn2)cc1 | -11 | -1 | 194 | 1 | -2 | 2
CC(=O)NNC(=O)c1sc(=S)n2c1[nH]c(=O)c1sccc12 | 14 | -2 | 189 | -49* | -2 | 2
CSc1ccccc1NC(=O)COC(=O)/C=C/c1ccco1 | · | 2 | 403 | · | -5 | 41*
CN1CCc2c(sc(NC(=O)c3ccc4ccccc4c3)c2C(N)=O)C1 | · | 9 | 562 | -92* | ? | 3
COc1ccc(N2C(=O)C3C(C2=O)C(C(=O)c2ccc(Cl)cc2)N2CCCC32)cc1 (stereo unspecified) | -8 | 2 | 408 | 1 | -6 | ·
CN1/C(=C\C(=O)Nc2ccc(Cl)cc2)C(C)(C)c2ccccc21 | -14 | 1 | 327 | 0 | 0 | 0
OCCCc1nc2n(n1)C(c1cccs1)C=C(c1ccc(Br)cc1)N2 (stereo unspecified) | 141* | · | 635 | -68* | · | 0
O=S(=O)(Nc1ccc(O)c2ccccc12)c1ccc(Br)cc1 | · | · | 166 | -27* | · | 1
CC(C)c1ccc(S(=O)(=O)N2CCN(C(=O)CN3C(=O)NC4(CCCCC4)C3=O)CC2)cc1 | · | -2 | 396 | 1 | 0 | 1
Nc1nc(NCc2ccccc2)nc(-c2ccccc2)n1 | 0 | 1 | 285 | -1 | -3 | 0
COc1ccc(Cn2cnc3c(NS(C)(=O)=O)c(C)c(C)cc32)cc1 | 1 | 0 | 294 | 0 | -4 | 1

Bioassay records (PubChem BioAssay)
